In ChEMBL document CHEMBL1629582, “Novel nucleotide human immunodeficiency virus reverse transcriptase inhibitor GS-9148 with a low nephrotoxic potential: characterization of renal transport and accumulation” (Antimicrob Agents Chemother, 2009):

Columns and labels:
[1] = Cytotoxicity against CHO cells after 120 hrs by Cell-Titer Glo assay; type: cell-based, Cricetulus griseus; details: chinese hamster
In short: (§1)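 CHO cells carrying hOAT1 or empty vector were seeded in parallel at 3 × 10³/well. After 24 h, serial drug dilutions were added in triplicate and incubated 120 h. Viability was read by luminescence relative to untreated wells. CC50 was taken by nonlinear regression from two independent experiments, mean ± SD.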

[2] = Drug uptake in human kidney cortex at 5 uM by liquid scintillation counting in presence of 500 uM of probenecid; type: ADME, tissue-based
[3] = biological target: T1, Solute carrier family 22 member 6 (Homo sapiens, UniProt Q4U2R8); assay: Activity of human OAT1 transfected in CHO cells measured per 10^6 cells; type: cell-based
T1 sequence (Q4U2R8 whole entry): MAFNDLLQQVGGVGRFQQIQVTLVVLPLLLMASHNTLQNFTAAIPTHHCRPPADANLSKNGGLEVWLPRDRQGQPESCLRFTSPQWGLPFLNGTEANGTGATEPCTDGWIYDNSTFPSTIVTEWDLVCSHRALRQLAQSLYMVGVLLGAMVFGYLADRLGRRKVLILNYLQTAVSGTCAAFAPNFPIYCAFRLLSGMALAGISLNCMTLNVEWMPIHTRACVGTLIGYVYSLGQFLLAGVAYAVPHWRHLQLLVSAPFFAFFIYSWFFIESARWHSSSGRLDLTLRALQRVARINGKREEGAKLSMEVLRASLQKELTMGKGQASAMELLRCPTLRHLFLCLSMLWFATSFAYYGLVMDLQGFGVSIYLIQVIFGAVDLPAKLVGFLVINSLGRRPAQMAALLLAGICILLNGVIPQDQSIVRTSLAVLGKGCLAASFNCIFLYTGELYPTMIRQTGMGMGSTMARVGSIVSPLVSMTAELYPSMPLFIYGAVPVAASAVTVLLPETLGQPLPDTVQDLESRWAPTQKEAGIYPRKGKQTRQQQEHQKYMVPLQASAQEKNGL
In short: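 Radiolabelled substrate at various concentrations incubated 20 min at 37°C with CHO cells stably expressing hOAT1 in Waymouth buffer (pH 7.2). Cells washed in ice-cold PBS, lysed in 0.3% Triton X-100, uptake read by scintillation counting. Km and Vmax fitted by Michaelis-Menten. Two independent experiments in duplicate, mean ± SD.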

[4] = tested on: OAT1; assay: Cytotoxicity against CHO cells expressing hOAT1 after 120 hrs by Cell-Titer Glo assay; type: ADME, cell-based, Cricetulus griseus; details: chinese hamster; in short: as §1
[5] = Cellular uptake in human HEK293T cells expressing MRP4 efflux transporter assessed as accumulation of GS-9148 metabolite at 5 uM by liquid scintillation counting relative to control; type: ADME, cell-based; details: hek-293t
[6] = AUC (0 to 24 hrs) in dog at 3 mg/kg, po; type: ADME, organism-based, Canis lupus familiaris; set-up: time < 24 hr, dose 3 mg/kg, route oral; details: plasma
[7] = Cellular uptake in BHK21 cells expressing hOAT3 at 10 uM by liquid scintillation counting relative to control; type: ADME, cell-based, Mesocricetus auratus; details: hamster, bhk-21, 10 µM
In short: (§2)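 Radiolabeled nucleotide at 10 μM was incubated at 37°C in Waymouth buffer pH 7.2 with transporter-expressing cells (CHO-hOAT1 or BHK-hOAT3) and matching empty-vector control cells, with or without 500 μM probenecid. Uptake was sampled at several time points, with longer times for hOAT3. Washed cells were lysed in Triton X-100 and counted by scintillation. Two independent experiments in duplicate, mean ± SD; two-tailed paired t test.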

[8] = Renal clearance in dog urine at 3 mg/kg, po; type: ADME, organism-based, Canis lupus familiaris; set-up: dose 3 mg/kg, route oral; details: read-out: CL_renal (converted)
In short: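 Fasted dogs were given 3.0 mg/kg [14C]prodrug (10 μCi/kg) in 50 mM citrate pH 2.2 by oral gavage. Urine was collected on dry ice over 0–8 and 8–24 h and counted by scintillation. Parent nucleotide in pooled 0–24 h urine was measured by radio-HPLC on a C18 column with an ammonium formate/acetonitrile gradient. Renal clearance = 24-h urinary amount / 24-h plasma exposure / body weight; three dogs.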

[9] = Percent of urinary material present as GS-9148 in dog urine at 3 mg/kg, po
[10] = tested on: CHO; assay: Cellular uptake in CHO cells expressing hOAT1 at 10 uM by liquid scintillation counting in presence of 500 uM of probenecid relative to control; type: ADME, cell-based, Cricetulus griseus; details: chinese hamster; in short: as §2
[11] = Drug level in dog kidney at 3 mg/kg, po after 24 hrs by liquid scintillation counting; type: ADME, organism-based, Canis lupus familiaris; set-up: dose 3 mg/kg, route oral; details: in vivo
In short: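 Three fasted dogs were given 3.0 mg/kg [14C]prodrug (10 μCi/kg) orally in 50 mM citrate pH 2.2. Kidneys were excised at 24 h, rinsed, blotted and weighed, then combusted and counted by scintillation. Values are μg equivalents per gram tissue, mean ± SD of three dogs.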

[12] = Cellular uptake in human HEK293T cells expressing MRP4 efflux transporter at 5 uM by liquid scintillation counting in presence of 30 uM efflux inhibitor MK-571 relative to control; details: hek-293t
[13] = Cellular uptake in human HEK293T cells expressing MRP4 efflux transporter at 5 uM by liquid scintillation counting relative to control; details: hek-293t
[14] = Cellular uptake in BHK21 cells expressing hOAT3 at 10 uM by liquid scintillation counting in presence of 500 uM of probenecid relative to control; type: ADME, cell-based, Mesocricetus auratus; details: hamster, bhk-21, 10 µM; in short: as §2
[15] = tested on: CHO; assay: Cellular uptake in CHO cells expressing hOAT1 at 10 uM by liquid scintillation counting relative to control; type: ADME, cell-based, Cricetulus griseus; details: chinese hamster; in short: as §2
[16] = biological target: T2, OAT1 (SLC22A6) (Homo sapiens, UniProt Q4U2R8); assay: (§3) Activity of human OAT1 transfected in CHO cells; type: cell-based
T2 sequence (Q4U2R8 whole entry): T1 sequence (Q4U2R8 whole entry)
In short: (§4)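 CHO cells stably transfected with human OAT1, with empty-vector CHO cells run in parallel, seeded 48 h ahead. Radiolabeled substrate was given at a range of concentrations for 20 min at 37°C in Waymouth buffer pH 7.2. Cells were washed in ice-cold PBS, lysed in Triton X-100 and counted by scintillation. Km and Vmax came from Michaelis-Menten fitting; two independent experiments in duplicate, mean ± SD.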

[17] = substrate: Nc1ncnc2c1ncn2[C@@H]1O[C@H](OCP(=O)(O)O)C=C1F; assay: as §3; type: cell-based; in short: as §4
[18] = substrate: Nc1ncnc2c1ncn2[C@@H]1O[C@H](OCP(=O)(O)O)C=C1F; assay: (§5) Activity of human OAT3 transfected in BHK-21 cells; type: cell-based
In short: (§6)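 BHK-21 cells stably transfected with human OAT3 (the clone with highest probenecid-sensitive uptake), with empty-vector BHK cells in parallel, seeded on fibronectin 24 h ahead. Radiolabeled substrate was given at a range of concentrations for 120 min at 37°C in Waymouth buffer pH 7.2. Lysates were counted by scintillation. Km and Vmax came from Michaelis-Menten fitting; two independent experiments in duplicate.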

[19] = substrate: C[C@H](Cn1cnc2c(N)ncnc21)OCP(=O)(O)O; assay: as §5; type: cell-based; in short: as §6
[20] = substrate: Nc1ncnc2c1ncn2CCOCP(=O)(O)O; assay: as §5; type: cell-based; in short: as §6

Nc1ncnc2c1ncn2CCOCP(=O)(O)O [ADEFOVIR]
CC50 at 120 h [1]: ≥ 2000 µM | Drug uptake [2]: Active | Vmax [3]: 46 pmol/min

Nc1ccn(C[C@@H](CO)OCP(=O)(O)O)c(=O)n1.O.O [CIDOFOVIR]
CC50 at 120 h [1]: 520 µM | Vmax [3]: 103 pmol/min | CC50 at 120 h [4]: 3 µM

Nc1ncnc2c1ncn2[C@@H]1O[C@H](OCP(=O)(O)O)C=C1F [GS-9148]
Drug uptake [5]: Active | AUC(0-t) at 24 h [6]: 4.9 µM·h | Drug uptake [7]: Active | CL renal [8]: 7.83 mL/min/kg | percent of urinary material as GS-9148 [9]: 84% | Drug uptake [10]: Not Active | Drug uptake [11]: 2.49 µg/g | CC50 at 120 h [4]: 435 µM | Drug uptake [12]: Active | Drug uptake [13]: Not Active | Drug uptake [14]: Not Active | Drug uptake [15]: Active

C[C@H](Cn1cnc2c(N)ncnc21)OCP(=O)(O)O [TENOFOVIR ANHYDROUS]
Vmax [3]: 110 pmol/min | Km [16]: 33.8 µM

B1: Solute carrier family 22 member 6 (Homo sapiens) (protein)
chain: T1 sequence (Q4U2R8 whole entry)
Km [17]: 259 µM | Vmax [17]: 7.8e-06 µmol/min

B2: Organic anion transporter 3 (Homo sapiens) (protein)
chain: MTFSEILDRVGSMGHFQFLHVAILGLPILNMANHNLLQIFTAATPVHHCRPPHNASTGPWVLPMGPNGKPERCLRFVHPPNASLPNDTQRAMEPCLDGWVYNSTKDSIVTEWDLVCNSNKLKEMAQSIFMAGILIGGLVLGDLSDRFGRRPILTCSYLLLAASGSGAAFSPTFPIYMVFRFLCGFGISGITLSTVILNVEWVPTRMRAIMSTALGYCYTFGQFILPGLAYAIPQWRWLQLTVSIPFFVFFLSSWWTPESIRWLVLSGKSSKALKILRRVAVFNGKKEEGERLSLEELKLNLQKEISLAKAKYTASDLFRIPMLRRMTFCLSLAWFATGFAYYSLAMGVEEFGVNLYILQIIFGGVDVPAKFITILSLSYLGRHTTQAAALLLAGGAILALTFVPLDLQTVRTVLAVFGKGCLSSSFSCLFLYTSELYPTVIRQTGMGVSNLWTRVGSMVSPLVKITGEVQPFIPNIIYGITALLGGSAALFLPETLNQPLPETIEDLENWSLRAKKPKQEPEVEKASQRIPLQPHGPGLGSS
Km [18]: 1220 µM | Vmax [18]: 1.95e-05 µmol/min | Km [19]: 770 µM | Vmax [19]: 2.87e-05 µmol/min | Km [20]: 1220 µM | Vmax [20]: 0.000131 µmol/min
